Calls of active or inactive are those of the source. No cut-off for these calls is given here.
Legend:
[1] = tested on: T47D; test: Inhibition of 1,10-phenanthroline-induced VEGF protein secretion in human T47D cells at 10 uM after 16 hrs by ELISA; format: functional, cell-based
Method in brief: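 T47D cells stimulated with 1,10-phenanthroline, compound at 10 μM; secreted VEGF in conditioned media by ELISA, normalized to cell-lysate protein.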

[2] = tested on: K562; test: Growth inhibition of human K562 cells; format: functional
[3] = tested on: SR; test: Growth inhibition of human SR cells; format: functional
[4] = tested on: EKVX; test: Growth inhibition of human EKVX cells; format: functional
[5] = tested on: HOP-62; test: Growth inhibition of human HOP62 cells; format: functional
[6] = tested on: HOP-92; test: Growth inhibition of human HOP92 cells; format: functional
[7] = tested on: NCI-H226; test: Growth inhibition of human NCI-H226 cells; format: functional
[8] = tested on: NCI-H322M; test: Growth inhibition of human NCI-H322M cells; format: functional
[9] = tested on: NCI-H522; test: Growth inhibition of human NCI-H522 cells; format: functional
[10] = tested on: COLO 205; test: Growth inhibition of human COLO205 cells; format: functional
[11] = tested on: HCC 2998; test: Growth inhibition of human HCC2998 cells; format: functional
[12] = tested on: HCT-116; test: Growth inhibition of human HCT116 cells; format: functional
[13] = tested on: HCT-15; test: Growth inhibition of human HCT15 cells; format: functional
[14] = tested on: HT-29; test: Growth inhibition of human HT29 cells; format: functional
[15] = tested on: KM12; test: Growth inhibition of human KM12 cells; format: functional
[16] = tested on: SF-295; test: Growth inhibition of human SF295 cells; format: functional
[17] = tested on: SNB-19; test: Growth inhibition of human SNB19 cells; format: functional
[18] = tested on: SNB-75; test: Growth inhibition of human SNB75 cells; format: functional
[19] = tested on: Malme-3M; test: Growth inhibition of human MALME-3M cells; format: functional
[20] = tested on: M14; test: Growth inhibition of human M14 cells; format: functional
[21] = tested on: SK-MEL-2; test: Growth inhibition of human SK-MEL2 cells; format: functional
[22] = tested on: SK-MEL-28; test: Growth inhibition of human SK-MEL28 cells; format: functional
[23] = tested on: SK-MEL-5; test: Growth inhibition of human SK-MEL5 cells; format: functional
[24] = tested on: UACC-257; test: Growth inhibition of human UACC257 cells; format: functional
[25] = tested on: SK-OV-3; test: Growth inhibition of human SK-OV3 cells; format: functional
[26] = tested on: 786-0; test: Growth inhibition of human 786-0 cells; format: functional
[27] = tested on: A498; test: Growth inhibition of human A498 cells; format: functional
[28] = tested on: ACHN; test: Growth inhibition of human ACHN cells; format: functional
[29] = tested on: CAKI-1; test: Growth inhibition of human CAKI1 cells; format: functional
[30] = tested on: RXF 393; test: Growth inhibition of human RXF393 cells; format: functional
[31] = tested on: SN12C; test: Growth inhibition of human SN12C cells; format: functional
[32] = tested on: UO-31; test: Growth inhibition of human UO31 cells; format: functional
[33] = tested on: PC-3; test: Growth inhibition of human PC3 cells; format: functional
[34] = tested on: DU-145; test: Growth inhibition of human DU145 cells; format: functional
[35] = tested on: MCF7; test: Growth inhibition of human MCF7 cells; format: functional
[36] = tested on: MDA-MB-231; test: Growth inhibition of human MDA-MB-231 cells; format: functional
[37] = tested on: Hs-578T; test: Growth inhibition of human HS578T cells; format: functional
[38] = tested on: BT-549; test: Growth inhibition of human BT549 cells; format: functional
[39] = tested on: T47D; test: Growth inhibition of human T47D cells; format: functional
[40] = target: Hypoxia inducible factors; HIF-1-alpha, HIF-2-alpha (Homo sapiens, UniProt Q16665+Q99814); test: Inhibition of HIF1 activation in human T47D cells by TK-luciferase assay; format: cell-based
Method in brief: (§1)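 HIF-1 reporter (pHRE-TK-Luc) assays in transfected PC-3 or T47D cells; HIF-1 induced by hypoxia or by the hypoxia mimetic 1,10-phenanthroline (10 μM); compounds at half-log concentrations; luciferase activity measured; IC50 from experiments in triplicate.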

[41] = Inhibition of 1,10-phenanthroline-induced HIF1 activation in T47D cells by TK-luciferase assay; format: cell-based; details: Homo sapiens; method in brief: as §1
[42] = Inhibition of HIF1 activation in PC3 cells by TK-luciferase assay; format: cell-based; details: Homo sapiens, PC-3; method in brief: as §1
[43] = read-out: Log LC50 (the source's name) (converted)

For CCCc1cc(=O)c2c(OC)c3c(OC)cc(O)c(Oc4c(O)cc(OC)c5c(OC)c6c(=O)cc(CCC)oc6cc45)c3cc2o1, the Activity [1] was “inactive”, the GI50 [2] was 4.79 µM and the CC50 [2, 43] was 58.9 µM. It also gave a TGI ([2]; read-out: Log TGI (converted)) of 14.8 µM, a GI50 [3] of 2.88 µM and a CC50 [3, 43] of 77.6 µM. The TGI ([3]; read-out: Log TGI (converted)) was 7.08 µM, the GI50 [4] was 4.37 µM and the CC50 [4, 43] was 44.7 µM. The TGI ([4]; read-out: Log TGI (converted)) was 16.6 µM, the GI50 [5] was 2.57 µM and the CC50 [5, 43] was 28.2 µM. It also gave a TGI ([5]; read-out: Log TGI (converted)) of 8.13 µM, a GI50 [6] of 2.14 µM and a CC50 [6, 43] of 50.1 µM. For the same compound, the TGI ([6]; read-out: Log TGI (converted)) was 13.8 µM, the GI50 [7] was 16.2 µM and the CC50 [7, 43] was 79.4 µM. It also gave a TGI ([7]; read-out: Log TGI (converted)) of 35.5 µM, a GI50 [8] of 13.5 µM and a CC50 [8, 43] of 55 µM. It also gave a TGI ([8]; read-out: Log TGI (converted)) of 27.5 µM, a GI50 [9] of 6.61 µM and a CC50 [9, 43] of 60.3 µM. The TGI ([9]; read-out: Log TGI (converted)) was 21.9 µM, the GI50 [10] was 10 µM and the CC50 [10, 43] was 57.5 µM. It also gave a TGI ([10]; read-out: Log TGI (converted)) of 24 µM, a GI50 [11] of 13.5 µM and a CC50 [11, 43] of 56.2 µM. For the same compound, the TGI ([11]; read-out: Log TGI (converted)) was 27.5 µM, the GI50 [12] was 3.39 µM and the CC50 [12, 43] was 34.7 µM. For the same compound, the TGI ([12]; read-out: Log TGI (converted)) was 11.5 µM, the GI50 [13] was 7.41 µM and the CC50 [13, 43] was 47.9 µM. For the same compound, the TGI ([13]; read-out: Log TGI (converted)) was 20.4 µM, the GI50 [14] was 13.2 µM and the CC50 [14, 43] was 79.4 µM. The TGI ([14]; read-out: Log TGI (converted)) was 32.4 µM, the GI50 [15] was 13.8 µM and the CC50 [15, 43] was 69.2 µM. For the same compound, the TGI ([15]; read-out: Log TGI (converted)) was 30.9 µM, the GI50 [16] was 5.13 µM and the LC50 [16] was 50.1 µM. The TGI ([16]; read-out: Log TGI (converted)) was 18.6 µM, the GI50 [17] was 15.8 µM and the LC50 [17] was 55 µM. For the same compound, the TGI ([17]; read-out: Log TGI (converted)) was 29.5 µM, the GI50 [18] was 2.95 µM and the LC50 [18] was 30.2 µM. It also gave a TGI ([18]; read-out: Log TGI (converted)) of 8.71 µM, a GI50 [19] of 7.41 µM and a CC50 [19, 43] of 49 µM. The TGI ([19]; read-out: Log TGI (converted)) was 20.4 µM, the GI50 [20] was 3.02 µM and the LC50 (50% lethal concentration) [20] was 34.7 µM. It also gave a TGI ([20]; read-out: Log TGI (converted)) of 11.5 µM, a GI50 [21] of 10.7 µM and an LC50 [21] of 61.7 µM. The TGI ([21]; read-out: Log TGI (converted)) was 25.7 µM, the GI50 [22] was 11.5 µM and the CC50 [22, 43] was 53.7 µM. It also gave a TGI ([22]; read-out: Log TGI (converted)) of 24.5 µM, a GI50 [23] of 2.09 µM and an LC50 [23] of 7.08 µM. It also gave a TGI ([23]; read-out: Log TGI (converted)) of 3.8 µM, a GI50 [24] of 3.8 µM and an LC50 [24] of 40.7 µM. The TGI ([24]; read-out: Log TGI (converted)) was 13.8 µM, the GI50 [25] was 15.1 µM and the LC50 [25] was 53.7 µM. The TGI ([25]; read-out: Log TGI (converted)) was 28.2 µM, the GI50 [26] was 9.33 µM and the LC50 [26] was 49 µM. For the same compound, the TGI ([26]; read-out: Log TGI (converted)) was 21.9 µM, the GI50 [27] was 18.2 µM and the LC50 [27] was 60.3 µM. For the same compound, the TGI ([27]; read-out: Log TGI (converted)) was 33.1 µM, the GI50 [28] was 7.08 µM and the CC50 [28, 43] was 45.7 µM. It also gave a TGI ([28]; read-out: Log TGI (converted)) of 20 µM, a GI50 [29] of 11 µM and an LC50 [29] of 47.9 µM. For the same compound, the TGI ([29]; read-out: Log TGI (converted)) was 22.9 µM, the GI50 [30] was 1.62 µM and the LC50 [30] was 30.2 µM. The TGI ([30]; read-out: Log TGI (converted)) was 5.62 µM, the GI50 [31] was 2.09 µM and the LC50 [31] was 14.1 µM. For the same compound, the TGI ([31]; read-out: Log TGI (converted)) was 4.79 µM, the GI50 [32] was 6.61 µM and the LC50 [32] was 45.7 µM. For the same compound, the TGI ([32]; read-out: Log TGI (converted)) was 19.5 µM, the GI50 [33] was 6.31 µM and the LC50 [33] was 46.8 µM. The TGI ([33]; read-out: Log TGI (converted)) was 20 µM, the GI50 [34] was 6.03 µM and the CC50 [34, 43] was 43.7 µM. The TGI ([34]; read-out: Log TGI (converted)) was 18.6 µM, the GI50 [35] was 3.31 µM and the LC50 [35] was 100 µM. It also gave a TGI ([35]; read-out: Log TGI (converted)) of 10 µM, a GI50 [36] of 6.31 µM and an LC50 [36] of 53.7 µM. The TGI ([36]; read-out: Log TGI (converted)) was 21.4 µM, the GI50 [37] was 5.89 µM and the LC50 [37] was 100 µM. It also gave a TGI ([37]; read-out: Log TGI (converted)) of 69.2 µM, a GI50 [38] of 3.09 µM and an LC50 [38] of 34.7 µM. The TGI ([38]; read-out: Log TGI (converted)) was 11.2 µM, the GI50 [39] was 3.63 µM and the LC50 [39] was 91.2 µM. It also gave a TGI ([39]; read-out: Log TGI (converted)) of 12.9 µM, an IC50 [40] of 7.3 µM and an IC50 [41] of 0.8 µM. For the same compound, the IC50 [42] was 10 µM.

From ChEMBL document CHEMBL1141286, “Benzochromenones from the marine crinoid Comantheria rotula inhibit hypoxia-inducible factor-1 (HIF-1) in cell-based reporter assays and differentially suppress the growth of certain tumor cell lines” (J Nat Prod, 2007)
